Test results taken from PMC2748811 (The Biochemical journal, 2009).
Where “and” joins values, the source holds several entries; their conditions need not be identical. Equal values may be shown once. Read-outs that look alike come from different tables or passages of the source.

Experiments:
[1] = tested on: PRWT (wild-type HIV-1 PR); test: Co-elution of active-site inhibitors with PRWT on size-exclusion chromatography; format: binding; details: results not shown
[2] = molecular target: T1, PRMDR (multi-drug-resistant HIV-1 PR) (Human immunodeficiency virus type 1 group M subtype B, UniProt P04585, A559V/I542V/I581L/K533R/L498I/L551P/L578M/V570T); test: Co-elution of inhibitors with PRMDR on size-exclusion chromatography; format: binding; details: for co-elution with PRMDR: MS detection
How it was run: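 PR_MDR was diluted to 0.25–2 μM subunit concentration in 150 mM ammonium acetate (pH 5.4) with 0.1 mg·ml⁻¹ BSA (final). The active-site inhibitor came from a 1 mM stock in 100% DMSO. Samples were incubated at 37 °C, and 8 μl was injected onto a BioSep SEC3000 column run isocratically at 0.35 ml·min⁻¹ in the same buffer. Detection was by fluorescence and by MS in SIM mode on chosen molecular ions.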

HIV-1 PR dimerization = test: Size-exclusion chromatography elution of HIV-1 PRs; format: biochemical; details: 1 μM (PRT26A 2 μM); 37 °C 60 min
PRT26A = details: read-out: dissociation constant (Kd); ref [30]; cited from earlier work
[3] = molecular target: T1, PRMDR (multi-drug-resistant HIV-1 PR); format: biochemical; details: for relative potency at inducing monomer formation: dose–response data, results not shown
[4] = tested on: HIV-1 PR (autoproteolysis); test: PR stability and autoproteolysis; format: biochemical; details: for autoproteolysis (SDS/PAGE): 20 h at 40 μM, 20 °C; for autoproteolysis (RP-HPLC–MS): after incubation in 150 mM ammonium acetate pH 5.4, results not shown
How it was run: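 Wild-type and multi-drug-resistant HIV-1 PR incubated 16–24 h in ammonium acetate buffer, with or without 1 mM TCEP. Activity read with a fluorescent PR substrate, mean ± S.D. Cleavage checked on Coomassie-stained 10 % Bis/Tris SDS/PAGE. Alternatively, 37 °C samples were quenched with solid guanidine hydrochloride (6 M final) for RP-HPLC, gradient to 95 % solvent B, monitored at 205/276 nm and by electrospray MS.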

PRMDR dimer = format: binding, HIV-1; details: 16 h at 37 °C; for Kd: 150 mM ammonium acetate pH 5.4
PRWT = details: 5 min pre-incubation with ≤25 nM PRWT; ref [16]; cited from earlier work
[5] = tested on: PR dimerization within infected cells; details: fluorescence resonance energy transfer assay; ref [32]; cited from earlier work
[6] = molecular target: T1, PRMDR (multi-drug-resistant HIV-1 PR); details: ref [20]; cited from earlier work
[7] = molecular target: T1, PRMDR (multi-drug-resistant HIV-1 PR); format: biochemical; details: 25 μM P27; PRMDR 1 μM; 16 h at 37 °C; excitation 280 nm
How it was run: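 PR_MDR (1 μM final) was incubated 16 h at 37 °C with 25 μM peptide dimerization inhibitor in 150 mM ammonium acetate containing 100 μg·ml⁻¹ BSA. An 8 μl sample was run by SEC in running buffer at pH 5.4, 0.35 ml·min⁻¹ isocratic. Fluorescence was read at 280 nm excitation and 350 nm emission, with emission spectra from 325–375 nm taken at each peak apex against reference spectra at 10.2 and 12 min. MS used SIM at m/z 1086 (10⁺).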

[8] = molecular target: T1, PRMDR (multi-drug-resistant HIV-1 PR); test: PR activity with fluorescent PR substrate after peptide treatment; format: biochemical; details: 16 h at 37 °C, PRMDR 1 μM; for PR activity: untreated 2.6
[9] = tested on: monomeric and dimeric forms of PR; details: 13C-labelled tryptophan residues of PR; ref [21]; cited from earlier work
HIV-2 PR dimerization = test: Size-exclusion chromatography elution of oxidized HIV-2 PR; format: biochemical; details: after hydrogen peroxide treatment; results not shown
[10] = 20 h at 37 °C, 150 mM ammonium acetate pH 5.4, 2 μM PR, n = 3
[11] = PRMDR 0.25–2 μM, approximate, MS
[12] = 25 μM P27, PRMDR 1 μM, 16 h at 37 °C, MS

## CC(C)c1nc(CN(C)C(=O)N[C@H](C(=O)N[C@@H](Cc2ccccc2)C[C@H](O)[C@H](Cc2ccccc2)NC(=O)OCc2cncs2)C(C)C)cs1 [ritonavir]
[1]
  co-elution with PRWT: co-elute with PRWT
[2]
  co-elution with PRMDR: did not elute with PRMDR

## CC(C)(C)NC(=O)[C@@H]1C[C@@H]2CCCC[C@@H]2CN1C[C@@H](O)[C@H](Cc1ccccc1)NC(=O)[C@H](CC(N)=O)NC(=O)c1ccc2ccccc2n1 [saquinavir]
[1]
  co-elution with PRWT: co-elute with PRWT
[2]
  co-elution with PRMDR: did not elute with PRMDR

## PRT26A: autoproteolysis-resistant and monomeric HIV-1 PR
HIV-1 PR dimerization
  elution time by MS: 11.2 min and 11.0 min
PRT26A
  Kd: > 1000 µM

## Ac-CTLNF [acetylated-CTLNF]
[3]
  relative potency at inducing monomer formation: P27 > CTLNF > Ac-CTLNF > Ac-TLNF

## Ac-TLNF [acetylated-TLNF, reference compound]
[3]
  relative potency at inducing monomer formation: P27 > CTLNF > Ac-CTLNF > Ac-TLNF

## PRWT: wild-type HIV-1 PR
[4]; 150 mM ammonium acetate pH 5.4
  autoproteolysis (SDS/PAGE): extensive autoproteolysis
[4]; [10]
  PR activity lost: more than 95%
[4]
  autoproteolysis (RP-HPLC–MS): substantial autoproteolysis
[4]; within 4 h of incubation
  autoproteolysis: approx. 40%

## PRMDR: multi-drug-resistant HIV-1 PR with L10I, K45R, I54V, L63P, A71V, V82T, L90M and I93L
[4]; 150 mM ammonium acetate pH 5.4
  autoproteolysis (SDS/PAGE): remained intact
[4]; [10]
  PR activity after incubation: remained unaffected
[4]
  autoproteolysis (RP-HPLC–MS): remained intact
HIV-1 PR dimerization
  elution time by MS: 10.8 min
PRMDR dimer; [11]
  elution time, earlier-eluting (dimer) PRMDR peak: ~10.8 min
  elution time, later-eluting (monomer) PRMDR peak: ~11.3 min
PRMDR dimer; read-out: apparent Kd for dimer dissociation, as dimeric concentration, dimeric concentration
  Kd: ~0.25 µM
PRMDR dimer; read-out: apparent Kd for dimer dissociation, monomeric concentration
  Kd: ~0.5 µM

## CTLNF [reference compound]
[3]
  relative potency at inducing monomer formation: P27 > CTLNF > Ac-CTLNF > Ac-TLNF
PRWT
  IC50: 150 µM

## PQITLRKKRRQRRRPPQVSFNFCTLNF [P27]
[5]
  block of PR dimerization within infected cells: block PR dimerization within infected cells
[3]; [12]
  PRMDR elution time, dimer peak: 10.8 min
  PRMDR elution time, monomer peak: 11.3 min
[3]; 25 μM P27, PRMDR at 0.5 μM
  monomer induced: 80%
[3]; 25 μM P27, PRMDR at 1 μM
  monomer induced: approx. 40%
[3]; 50 μM P27
  time to clear evidence of monomer formation: ≤ 4 h
[3]; 50 μM P27, PR 1 μM
  time to maximum effect / plateau of monomer formation: 10 to 12 h
[3]; 50 μM P27, steadily decreased thereafter
  time of peak absolute amount of detectable monomer: 6 to 8 h
[3]; 50 μM peptide, PRMDR 1 μM, 16 h at 37 °C, MS m/z 1086
  PRMDR peak elution time: 11.3 min
[3]; P27, PRMDR 1 μM, 16 h
  total PRMDR not recovered after treatment as compared to untreated: approx. 20%
[3]
  relative potency at inducing monomer formation: P27 > CTLNF > Ac-CTLNF > Ac-TLNF
[6]
  inhibition of PRMDR activity: inhibit PRMDR activity
[7]
  emission maximum λmax, dimer: 346 nm
  emission maximum λmax, monomer: 352 nm
[8]; 25 μM P27
  PR activity: 1.85 RFU min^−1 · μg^−1
[8]; 50 μM P27
  decrease in PRMDR enzyme activity: 99%
  PR activity: 0.0 RFU min^−1 · μg^−1

## Ac-SEYL-OH
[9]
  interaction with PR by NMR: interaction of a peptide dimerization inhibitor (Ac-SEYL-OH) with both monomeric and dimeric forms of PR

## CSC[C@H](NC(=O)COc1cccc2cnccc12)C(=O)N[C@@H](Cc1ccccc1)[C@H](O)C(=O)N1CSC[C@H]1C(=O)NC(C)(C)C [KNI-272]
[1]
  co-elution with PRWT: co-elute with PRWT
[2]
  co-elution with PRMDR: did not elute with PRMDR

## Cc1ccccc1CNC(=O)[C@H]1N(C(=O)[C@@H](O)[C@H](Cc2ccccc2)NC(=O)c2cccc(O)c2C)CSC1(C)C [JE-2147]
[3]; 1 μM JE-2147, PRMDR 0.25–2 μM, 16 h at 37 °C
  effect on PRMDR elution: PRMDR eluted as the earlier form (dimer)
[2]; MS, PRMDR dose–response
  correlation coefficient, JE-2147 area vs PRMDR area by MS: 0.997
[2]; molecular ion of inhibitor by MS, PRMDR also 10.8 min
  elution time of inhibitor co-eluting with PRMDR: 10.8 min

B1: PRHIV-2-OX: oxidized HIV-2 PR (protein, UniProt P04584 514-612, looked up)
Protease: PQFSLWKRPVVTAYIEGQPVEVLLDTGADDSIVAGIELGNNYSPKIVGGIGGFINTKEYKNVEIEVLNKKVRATIMTGDTPINIFGRNILTALGMSLNL
modifications: Protease oxidized
HIV-2 PR dimerization
  elution of oxidized HIV-2 PR: consistent with a monomeric form of the PR
